# From ChEMBL document CHEMBL2176901, “Pyrrolo[3,4-h]quinolinones a new class of photochemotherapeutic agents” (Bioorg Med Chem, 2011)
# pIC50: −log10 of the molar value. The source made the active and inactive calls. The calls are words filed in the database; no cut-off is given here.
# Assays:
# Jurkat [1] = experiment: Cell cycle arrest in UV-A irradiated human Jurkat cells assessed as accumulation at S phase at 5 uM after 24 hrs by propidium iodide based flow cytometry (reference value: 25.3 %); format: functional
# Outline: (§1)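 Exponentially growing Jurkat cells (5×10^5) irradiated with UV-A (365 nm lamp, 2.5 J/cm²) in presence of compound. After 24 h: fixed in ice-cold 70% ethanol, lysed with RNAse A, stained with PI (10 µg/ml), analysed by flow cytometry. Phases calculated on living cells; subG1 is hypodiploid DNA peak.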
# Jurkat [2] = experiment: Cell cycle arrest in UV-A irradiated human Jurkat cells assessed as accumulation at Sub G1 phase at 10 uM after 24 hrs by propidium iodide based flow cytometry (reference value: 0.1 %); format: functional; outline: as §1
# MCF7 [3] = experiment: Phototoxicity in 3.75 J/cm'2 UV-A irradiated human MCF7 cells after 72 hrs by MTT assay; format: functional, cell-based; conditions: MCF7, light or radiation study
# Outline: (§2)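 Seeded at 5 × 10³ cells/well with 10% FBS: MCF-7 and NCTC-2544 in DMEM, LoVo in Ham's F12. Pre-incubated 18 h at 37 °C, 5% CO2. Compound (DMSO stock diluted in HBSS pH 7.2) was applied for 30 min at 37 °C, then UV-A irradiation (mainly 365 nm, 4.0 mW/cm²). Medium was restored for 72 h before MTT. IC50 is the mean ± SEM of three experiences.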
# [4] = Phototoxicity in 3.75 J/cm'2 UV-A irradiated human NCTC-2544 cells after 72 hrs by MTT assay; format: functional, cell-based; conditions: NCTC-2544, light or radiation study; outline: as §2
# HL-60 [5] = experiment: Phototoxicity in 3.75 J/cm'2 UV-A irradiated human HL60 cells after 72 hrs by MTT assay; format: functional, cell-based; conditions: HL-60, light or radiation study
# Outline: (§3)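 HL-60 and Jurkat (8×10³/well, RPMI-1640) and MCF-7, LoVo, NCTC-2544 (5×10³/well; DMEM or Ham's F12) preincubated 18 h at 37 °C, 5% CO₂. Compound in DMSO diluted in HBSS pH 7.2, 30 min at 37 °C, then UV-A at 2.5 or 3.75 J/cm². Medium replaced, 72 h incubation, MTT read-out. IC50 as mean ± SEM of three experiments.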
# Jurkat [6] = experiment: Cell cycle arrest in UV-A irradiated human Jurkat cells assessed as accumulation at G2/M phase at 10 uM after 24 hrs by propidium iodide based flow cytometry (reference value: 10.3 %); format: functional; outline: as §1
# Nucleic Acid [7] = experiment: Binding affinity to salmon testes DNA at 10 uM by fluorescence titration; format: nucleic-acid assay; conditions: Salmonidae
# Outline: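 Fluorimetric titration of compound (10 μM) with increasing stDNA (0 to 100 μM) in 10 mM phosphate buffer pH 7.2; quenching of compound fluorescence monitored.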
# Jurkat [8] = experiment: Induction of lipid peroxidation in 3.75 J/cm'2 UV-A irradiated human Jurkat cells assessed as increase in TBARS formation after 24 hrs by thiobarbituric acid assay; format: functional, cell-based
# Outline: (§4)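 Lipid peroxidation measured as MDA–thiobarbituric acid adducts, with BHT added to samples; calibrated to a 1,1,3,3-tetraethoxypropane standard curve; protein by Peterson method.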
# Jurkat [9] = experiment: Cell cycle arrest in UV-A irradiated human Jurkat cells assessed as accumulation at G1 phase at 5 uM after 24 hrs by propidium iodide based flow cytometry (reference value: 64.4 %); format: functional; outline: as §1
# Nucleic Acid [10] = experiment: Binding affinity to salmon testes DNA at drug/DNA ratio of 0.01 by linear dichroism analysis; format: nucleic-acid assay; conditions: Salmonidae
# Outline: (§5)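 Flow linear dichroism in 10 mM phosphate buffer pH 7.2. Samples oriented in a rotating cylindrical cuvette (0.14 cm path, 800 rpm) at several drug/DNA ratios.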
# Jurkat [11] = experiment: Cell cycle arrest in UV-A irradiated human Jurkat cells assessed as accumulation at G1 phase at 10 uM after 24 hrs by propidium iodide based flow cytometry (reference value: 64.4 %); format: functional; outline: as §1
# Jurkat [12] = experiment: Cell cycle arrest in UV-A irradiated human Jurkat cells assessed as accumulation at S phase at 10 uM after 24 hrs by propidium iodide based flow cytometry (reference value: 25.3 %); format: functional; outline: as §1
# Nucleic Acid [13] = experiment: Binding affinity to salmon testes DNA at drug/DNA ratio of 0.03 by linear dichroism analysis; format: nucleic-acid assay; conditions: Salmonidae; outline: as §5
# [14] = Phototoxicity in 2.5 J/cm'2 UV-A irradiated human NCTC-2544 cells after 72 hrs by MTT assay; format: functional, cell-based; conditions: NCTC-2544, light or radiation study; outline: as §3
# MCF7 [15] = experiment: Phototoxicity in 2.5 J/cm'2 UV-A irradiated human MCF7 cells after 72 hrs by MTT assay; format: functional, cell-based; conditions: MCF7, light or radiation study; outline: as §3
# Jurkat [16] = experiment: Induction of lipid peroxidation in 2.5 J/cm'2 UV-A irradiated human Jurkat cells assessed as increase in TBARS formation after 24 hrs by thiobarbituric acid assay; format: functional, cell-based; outline: as §4
# Jurkat [17] = experiment: Cell cycle arrest in UV-A irradiated human Jurkat cells assessed as accumulation at G2/M phase at 5 uM after 24 hrs by propidium iodide based flow cytometry (reference value: 10.3 %); format: functional; outline: as §1
# LoVo [18] = experiment: Phototoxicity in 3.75 J/cm'2 UV-A irradiated human LoVo cells after 72 hrs by MTT assay; format: functional, cell-based; conditions: light or radiation study; outline: as §2
# Jurkat [19] = experiment: Phototoxicity in 2.5 J/cm'2 UV-A irradiated human Jurkat cells after 72 hrs by MTT assay; format: functional, cell-based; conditions: light or radiation study; outline: as §3
# LoVo [20] = experiment: Phototoxicity in 2.5 J/cm'2 UV-A irradiated human LoVo cells after 72 hrs by MTT assay; format: functional, cell-based; conditions: light or radiation study; outline: as §3
# Jurkat [21] = experiment: Cell cycle arrest in UV-A irradiated human Jurkat cells assessed as accumulation at Sub G1 phase at 5 uM after 24 hrs by propidium iodide based flow cytometry (reference value: 0.1 %); format: functional; outline: as §1
# Nucleic Acid [22] = experiment: Binding affinity to salmon testes DNA at drug/DNA ratio of 0.02 by linear dichroism analysis; format: nucleic-acid assay; conditions: Salmonidae; outline: as §5
# Jurkat [23] = experiment: Phototoxicity in 3.75 J/cm'2 UV-A irradiated human Jurkat cells after 72 hrs by MTT assay; format: functional, cell-based; conditions: light or radiation study
# Outline: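 Jurkat cells (8 × 10³/well) in RPMI-1640 with 10% FBS, held 18 h at 37 °C, 5% CO2. Compound stock in DMSO was diluted in HBSS pH 7.2 and added for 30 min at 37 °C. Cells were UV-A irradiated (lamp mainly 365 nm, 4.0 mW/cm²), then returned to medium for 72 h. MTT readout. IC50 is the mean ± SEM of three experiences.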
# [24] = Photodegradation of the compound in DMSO assessed as formation of photoproducts at 20 uM at 1.3 to 15.2 J/cm'2 UV-A irradiation; format: physicochemical
# Outline: (§6)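 Compound solutions at 20 μM in DMSO exposed to increasing UV-A doses (HPW 125 lamps, mainly 365 nm, 4.0 mW cm⁻²). Absorption spectra recorded after each dose; isosbestic points noted.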
# HL-60 [25] = experiment: Phototoxicity in 2.5 J/cm'2 UV-A irradiated human HL60 cells after 72 hrs by MTT assay; format: functional, cell-based; conditions: HL-60, light or radiation study; outline: as §3
# [26] = Photodegradation of the compound in DMSO assessed as formation of photoproducts at 20 uM at 1.3 to 14.3 J/cm'2 UV-A irradiation; format: physicochemical; outline: as §6
# Jurkat [27] = experiment: Induction of apoptosis in UV-A irradiated human Jurkat cells assessed as increase in number of damaged lysosomes at 5 to 10 uM by acridine orange-based flow cytometry; format: functional, cell-based
# Outline: (§7)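 Lysosomal stability in Jurkat cells 6, 12 and 24 h after UV-A (2.5 J/cm²) with compound. Cells resuspended in RPMI-1640 with 1 µM acridine orange; flow cytometry, excitation 488 nm, emission in FL3. Mean ± SEM of three experiments.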
# Jurkat [28] = experiment: Induction of apoptosis in UV-A irradiated human Jurkat cells assessed as increase in number of damaged lysosomes after 6 to 24 hrs by acridine orange- based flow cytometry; format: functional, cell-based; outline: as §7
# Jurkat [29] = experiment: Induction of apoptosis in UV-A irradiated human Jurkat cells assessed as loss of mitochondrial membrane potential after 6 hrs by cytofluorimetric analysis; format: functional, cell-based
# Outline: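 Jurkat cells 6, 12 and 24 h after UV-A (2.5 J/cm²) with compound, resuspended in HBSS with JC-1 (1 μg/ml). Green (FL1) and orange (FL2) fluorescence collected by flow cytometry, ≥10000 events; cells with monomeric JC-1 counted as collapsed potential. Mean ± SEM of three experiments.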
Compound,pIC50 (MCF7 [3]),pIC50 [4],pIC50 (HL-60 [5]),pIC50 [14],pIC50 (MCF7 [15]),pIC50 (LoVo [18]),pIC50 (Jurkat [19]),pIC50 (LoVo [20]),pIC50 (Jurkat [23]),pIC50 (HL-60 [25]),also measured
COc1nc2c(cc1S(=O)(=O)c1ccccc1)CCc1cn(C)cc1-2,5.70,5.96,6.05,5.31,5.60,6.05,6.00,5.72,6.70,5.80,Activity (Jurkat [1]): 45.4%; Activity (Jurkat [2]): 15.9%; Activity (Jurkat [6]): 9.5%; Activity (Nucleic Acid [7]): inactive; Activity (Jurkat [8]): Dose-dependent effect; Activity (Jurkat [9]): 49.6%; Activity (Nucleic Acid [10]): inactive; Activity (Jurkat [11]): 40.1%; Activity (Jurkat [12]): 50.4%; Activity (Nucleic Acid [13]): inactive; Activity (Jurkat [16]): Dose-dependent effect; Activity (Jurkat [17]): 5%; Activity (Jurkat [21]): 4%; Activity (Nucleic Acid [22]): inactive; Stability [24]: Unstable
O=c1[nH]c2c(cc1S(=O)(=O)c1ccccc1)CCc1cn(Cc3ccccc3)cc1-2,< 4.70,< 4.70,4.84,< 4.70,< 4.70,< 4.70,< 4.70,< 4.70,< 4.70,< 4.70,–
Cc1c2c(cn1Cc1ccccc1)CCc1cc(S(=O)(=O)c3ccccc3)c(=O)[nH]c1-2,5.11,4.84,5.60,< 4.70,< 4.70,< 4.70,4.89,< 4.70,5.52,5.40,Stability [26]: Unstable
COc1nc2c(cc1S(=O)(=O)c1ccccc1)CCc1cn(Cc3ccccc3)cc1-2,5.12,5.02,5.14,4.82,5.00,5.06,5.07,5.00,5.20,5.08,–
CCOC(=O)c1c2c(c(C)n1Cc1ccccc1)-c1[nH]c(=O)c(S(=O)(=O)c3ccccc3)cc1CC2,5.85,5.60,6.10,5.40,5.48,5.64,5.54,5.40,5.72,5.92,Activity (Jurkat [1]): 41.8%; Activity (Jurkat [2]): 12.5%; Activity (Jurkat [27]): Active; Activity (Jurkat [6]): 0.8%; Activity (Nucleic Acid [7]): inactive; Activity (Jurkat [8]): Dose-dependent effect; Activity (Jurkat [28]): Active; Activity (Jurkat [9]): 53.8%; Activity (Nucleic Acid [10]): inactive; Activity (Jurkat [11]): 44.8%; Activity (Jurkat [12]): 54.4%; Activity (Nucleic Acid [13]): inactive; Activity (Jurkat [29]): Active; Activity (Jurkat [16]): Dose-dependent effect; Activity (Jurkat [17]): 4.4%; Activity (Jurkat [21]): 3.8%; Activity (Nucleic Acid [22]): inactive
CCOC(=O)c1c2c(c(C)n1C)-c1[nH]c(=O)c(S(=O)(=O)c3ccccc3)cc1CC2,5.29,5.21,5.74,5.00,5.00,5.40,5.70,5.10,5.85,5.44,–
Cc1c2c(c(C(=O)O)n1C)CCc1cc(S(=O)(=O)c3ccccc3)c(=O)[nH]c1-2,< 4.70,< 4.70,< 4.70,< 4.70,< 4.70,< 4.70,< 4.70,< 4.70,< 4.70,< 4.70,–
